Test results as given in ChEMBL document CHEMBL2176911 (J Med Chem, 2012).
Calls of active or inactive are those of the source. The rule behind the calls is not given here.

Key:
[1] = target: Dual specificity protein kinase CLK3 (Mus musculus) (UniProt O35492); assay: Inhibition of mouse recombinant GST-tagged CLK3 expressed in Escherichia coli using GRSRSRSRSRSR as substrate and [gamma33P]ATP at 10 uM after 30 mins by scintillation counting
How it was run: (§1)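 Radiometric kinase assay with the RS peptide as substrate and 15 μM [γ-33P]ATP.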

[2] = target: Dual specificity protein kinase CLK1 (Mus musculus) (UniProt P22518); assay: Inhibition of mouse recombinant GST-tagged CLK1 expressed in Escherichia coli using GRSRSRSRSRSR as substrate and [gamma33P]ATP at 10 uM after 30 mins by scintillation counting; how it was run: as §1
[3] = target: T1, Dual specificity tyrosine-phosphorylation-regulated kinase 2 (Homo sapiens) (UniProt Q92630); assay: Inhibition of human recombinant GST-tagged DYRK2 expressed in Escherichia coli using GRSRSRSRSRSR as substrate and [gamma33P]ATP at 10 uM after 30 mins by scintillation counting
T1 sequence (whole entry): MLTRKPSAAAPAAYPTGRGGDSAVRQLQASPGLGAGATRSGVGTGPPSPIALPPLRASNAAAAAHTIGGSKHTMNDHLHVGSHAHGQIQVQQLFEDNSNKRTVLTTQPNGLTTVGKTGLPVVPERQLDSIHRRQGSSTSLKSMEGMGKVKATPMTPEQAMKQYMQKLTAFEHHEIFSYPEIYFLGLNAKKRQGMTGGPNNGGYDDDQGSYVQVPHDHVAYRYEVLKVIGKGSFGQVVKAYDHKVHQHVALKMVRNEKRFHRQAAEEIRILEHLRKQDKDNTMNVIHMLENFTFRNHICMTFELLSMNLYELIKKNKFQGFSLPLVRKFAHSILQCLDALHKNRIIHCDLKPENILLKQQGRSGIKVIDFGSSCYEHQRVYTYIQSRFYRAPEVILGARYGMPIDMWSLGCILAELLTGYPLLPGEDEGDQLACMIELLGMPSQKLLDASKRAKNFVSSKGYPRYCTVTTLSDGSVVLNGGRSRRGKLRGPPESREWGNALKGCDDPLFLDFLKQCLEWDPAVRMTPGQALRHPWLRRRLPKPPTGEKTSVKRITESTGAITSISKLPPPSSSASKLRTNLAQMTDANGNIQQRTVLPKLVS

[4] = target: Dual specificity tyrosine-phosphorylation-regulated kinase 1A (Homo sapiens) (UniProt Q13627); assay: Inhibition of human recombinant GST-tagged DYRK1A expressed in Escherichia coli using GRSRSRSRSRSR as substrate and [gamma33P]ATP at 15 uM after 30 mins by scintillation counting
[5] = tested on: HT-22; assay: Inhibition of GSK3-mediated […] phosphorylation in mouse HT22 cells at 10 uM after 24 hrs by Western blot analysis in presence of MG132; format: cell-based
[6] = tested on: HT-22; assay: Neuroprotective activity against glutamate-induced toxicity in mouse HT22 cells after 24 hrs by MTS assay; format: functional, cell-based
[7] = tested on: HT-22; assay: Inhibition of GSK3 in mouse HT22 cells at 10 uM after 4 hrs; format: cell-based
[8] = target: Dual specificity tyrosine-phosphorylation-regulated kinase 1A (Mus musculus) (UniProt Q61214); assay: Inhibition of DYRK1A in mouse HT22 cells at 10 uM after 4 hrs; format: cell-based; conditions: HT-22

Chain of Dual specificity protein kinase CLK3 (Mus musculus) (O35492 whole entry): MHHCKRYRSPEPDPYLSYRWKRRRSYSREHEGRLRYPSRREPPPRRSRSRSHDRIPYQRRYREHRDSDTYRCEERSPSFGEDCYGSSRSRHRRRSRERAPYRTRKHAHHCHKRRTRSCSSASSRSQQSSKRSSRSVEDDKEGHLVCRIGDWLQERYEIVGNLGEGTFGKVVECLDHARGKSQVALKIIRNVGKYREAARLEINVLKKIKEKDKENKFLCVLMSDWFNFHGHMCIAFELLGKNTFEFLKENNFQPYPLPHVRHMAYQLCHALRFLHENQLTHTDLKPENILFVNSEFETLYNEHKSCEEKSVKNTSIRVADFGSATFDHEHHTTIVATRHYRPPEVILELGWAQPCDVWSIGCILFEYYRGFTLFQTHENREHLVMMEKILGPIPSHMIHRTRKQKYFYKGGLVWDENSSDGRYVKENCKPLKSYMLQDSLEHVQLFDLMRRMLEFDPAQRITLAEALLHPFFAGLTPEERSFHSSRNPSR
Chain of Dual specificity protein kinase CLK1 (Mus musculus) (P22518 whole entry, looked up): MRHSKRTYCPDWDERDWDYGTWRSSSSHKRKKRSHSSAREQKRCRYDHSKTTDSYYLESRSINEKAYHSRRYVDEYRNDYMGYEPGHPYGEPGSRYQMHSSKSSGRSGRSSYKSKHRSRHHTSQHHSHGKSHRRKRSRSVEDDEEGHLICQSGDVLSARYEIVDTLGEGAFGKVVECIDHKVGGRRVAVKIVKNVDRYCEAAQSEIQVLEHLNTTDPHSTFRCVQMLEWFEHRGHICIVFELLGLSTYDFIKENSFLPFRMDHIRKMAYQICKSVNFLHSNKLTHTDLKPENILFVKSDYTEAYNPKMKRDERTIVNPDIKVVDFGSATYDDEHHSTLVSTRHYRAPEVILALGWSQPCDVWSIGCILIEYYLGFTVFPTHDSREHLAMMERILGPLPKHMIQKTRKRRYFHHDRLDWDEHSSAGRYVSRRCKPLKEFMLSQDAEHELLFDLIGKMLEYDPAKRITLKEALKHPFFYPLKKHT

Row | Structure (SMILES) | inhibition [1] | inhibition [2] | inhibition [3] | inhibition [4] | inhibition [5] | Activity [6] | inhibition [7] | inhibition [8]
1 | CC12CC3CC(C)(C1)CC(N)(C3)C2 | inactive | inactive | inactive | inactive | – | – | – | –
2 | Nc1c2c(nc3ccccc13)CCCC2 | inactive | inactive | inactive | inactive | – | – | – | –
3 | COc1cc2c(cc1OC)C(=O)C(CC1CCN(Cc3ccccc3)CC1)C2 (stereo not drawn) | inactive | inactive | inactive | inactive | – | – | – | –
4 | O=C1Nc2cc(Br)ccc2/C1=C1/N=c2ccccc2=C1NO | – | – | – | – | Active | – | – | –
5 | Nc1ccc(C(=O)Nc2cccc(-c3nc(N4CCOCC4)c4oc5ncccc5c4n3)c2)cn1 | – | – | – | – | – | inactive | – | –
6 | O=C1Cc2c([nH]c3ccc([N+](=O)[O-])cc23)-c2ccccc2N1 | – | – | – | – | Active | Active | Active | inactive
